Screening data deposited in PubChem by The Scripps Research Institute Molecular Screening Center.
OX1R antag-1 = human HCRTR1 antagonism | O43613 | CHO/OX1R cells, Fluo-8 calcium fluorescence, orexin A | inhibition, % at 5 µM | actives 0.43% (n = 330,000);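 active = inhibition above its plate's threshold, mean inhibition of all tested compounds on the plate plus 3 SD, cut at about 37% in these data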;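 note: 0% = orexin A challenge wells and 100% = SB-334867-A antagonist wells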
Target sequence (O43613 whole entry, looked up): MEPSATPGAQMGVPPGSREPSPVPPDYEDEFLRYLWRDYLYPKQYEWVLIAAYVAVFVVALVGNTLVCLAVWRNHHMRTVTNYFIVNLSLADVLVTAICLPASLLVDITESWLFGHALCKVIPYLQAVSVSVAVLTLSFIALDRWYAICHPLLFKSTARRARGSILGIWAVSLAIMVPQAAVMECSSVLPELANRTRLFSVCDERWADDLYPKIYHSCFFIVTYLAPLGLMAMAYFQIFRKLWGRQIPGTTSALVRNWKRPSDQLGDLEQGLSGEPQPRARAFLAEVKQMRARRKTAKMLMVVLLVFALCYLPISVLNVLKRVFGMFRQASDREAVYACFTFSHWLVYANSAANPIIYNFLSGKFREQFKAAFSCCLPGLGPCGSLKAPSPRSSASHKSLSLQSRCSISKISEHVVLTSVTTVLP
CHO parental Ca = signal in parental CHO cells, OX1R antagonist counter-screen; parental CHO-K1, ATP-induced calcium, Fluo-8 fluorescence; inhibition, % at 5.6 µM; actives 0.63% (n = 330,000); AID 463079;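 active = inhibition above that plate's mean sample inhibition plus 3 SD, cut at about 26% in these data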;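 note: 0% = ATP-challenged DMSO wells and 100% = DMSO wells without ATP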
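Assay system – parental CHO cells · Reagent – ATP stimulus · Detection – intracellular calcium via Fluo-8 no-wash fluorescent dye · Evaluation – percent inhibition of ATP-evoked calcium rise, normalized to controls · Controls – ATP wells versus no-ATP DMSO wells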
CHO-K1 Ca ag = nonselective activator or artifact in parental CHO-K1 cells; Fluo-8 calcium fluorescence; scaled to maximal ATP response, vehicle zero; actives 0.48% (n = 360,000); activation, % at 3 µM; in the data active = activation above about 15%;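 note: untransfected CHO-K1 host cells lacking M1 receptor as counterscreen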
OX1R antag-2 = blocks the human orexin 1 receptor; AID 485270; OX1R-expressing cells, FRET antagonist read-out; inhibition, % at 6.6 µM; actives 1.8% (n = 330,000); O43613; in the data active = inhibition mostly above about 38%, no sharp cut-off; inactive = mostly below about 40%;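 note: 0% = agonist challenge alone and 100% = reference antagonist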
CHO-K1 Ca antag = M1 antagonist counterscreen hit in parental CHO-K1 cells. ATP-induced calcium, Fluo-8 fluorescence. inhibition, % at 3 µM. actives 0.6% (n = 360,000). AID 602250;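 active = inhibition above a per-plate cutoff, the plate's mean sample inhibition plus 3 SD, cut at about 24% in these data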;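 note: 0% = DMSO plus EC80 ATP and 100% = DMSO alone without ATP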
M1 PAM parental = nonselective activator or artifact in parental CHO-K1 calcium assay; ATP EC20, Fluo-8 calcium fluorescence; 0% at ATP EC20, 100% at ATP max; activation, % at 3 µM; actives 0.02% (n = 360,000); AID 602247;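 active = activation above the run cutoff, the mean activation of all test compounds plus 3 SD, cut at about 40% in these data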;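 note: peak over basal fluorescence ratio in a 140 s read after ATP addition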
Starred values were filed as active, the others as inactive; nt = no result given. Most compounds without a hit are left out; they make up all but 2.9% or so of the library.

SMILES	OX1R antag-1	CHO parental Ca	CHO-K1 Ca ag	OX1R antag-2	CHO-K1 Ca antag	M1 PAM parental
CCOc1ccc(C(C(=O)NCC2CCCO2)N(Cc2cccs2)C(=O)c2snc(C(N)=O)c2N)cc1 (centres undefined)	-9	-5	11	20	-6	5
COc1ccc2c(c1)CCCC21NC(=O)N(CC(=O)c2cc(F)ccc2F)C1=O (centres undefined)	-34	-25	0	8	-10	6
Cc1cc(Cl)ccc1NC(=S)NCCC(c1ccccc1)c1ccccc1	45*	37*	1	52	20	-5
CC(C)(C)c1cc(C2=CSC3=NCCN23)cc(C(C)(C)C)c1O	-35	-9	3	0	-5	9
COc1ccc(Cc2nnc(SCC(=O)c3ccccc3)o2)cc1	-27	-12	0	13	12	-4
CCN(CC)CCN1C(=O)C(=O)/C(=C(/O)c2c(C)[nH]c(C(=O)OC)c2C)C1c1ccccc1OC (centres undefined)	-25	-3	0	12	31*	-7
COC(=O)C1=NN(C(=O)c2cccc(Br)c2)C(O)(c2ccc(Cl)cc2)C1 (centres undefined)	-1	-12	10	50*	5	3
O=[N+]([O-])c1ccc(-c2nc(Nc3cccc(O)c3)c3ccccc3n2)cc1	-3	-2	20*	16	21	-6
COC(=O)/C=C1\SC(N2CCOCC2)=C(c2ccc(OC)cc2)C1=O	-16	-12	1	70*	-25	30
CC(C)(C)N(Cc1ccccc1)C(=O)COC(=O)CSc1ccc([N+](=O)[O-])cc1	-24	-19	1	23	-7	4
Cc1ccc(NC(=O)COc2ccc(N(C)C(=O)C(C)(C)C)cc2)cc1S(=O)(=O)N1CCCCC1	73*	78*	16*	20	29*	-22
Cn1cc(CNCc2cn[nH]c2-c2ccc(F)cc2)c(-c2ccc3c(c2)OCCO3)n1	-30	-9	2	10	-15	32
O=C(O)c1ccc(-n2c(=O)c3ccccc3c3ccccc3c2=O)cc1	-5	3	0	10	31*	-16
CCOC(=O)c1ccc(OCc2c(C)noc2C)cc1	-17	-19	1	33	-8	14
O=C(N/C(=C\c1ccc([N+](=O)[O-])cc1)C(=O)N1CCCCC1)c1ccccc1Br	-31	-28	0	51*	-2	18
O=C(CCCSc1nc2ccccc2[nH]1)N1CCN(c2ccc([N+](=O)[O-])cc2)CC1	59*	50*	0	36	-13	12
COc1cc2c(cc1OC)-c1nnc(C)n1C1(CCCC1)C2	-17	-3	-1	11	27*	-9
Cc1cc(C)c(C(O)c2ncc(-c3ccccc3Cl)[nH]2)c(C)c1 (centres undefined)	nt	nt	1	nt	1	9
CC1(C)CC[C@]2(C(=O)O[C@@H]3O[C@H](CO)[C@@H](O)[C@H](O)[C@H]3O)CC[C@]3(C)C(=CCC4[C@@]5(C)CC[C@H](O[C@@H]6O[C@H](C(=O)O)[C@@H](O[C@H]7OC[C@@H](O)[C@@H](O)[C@@H]7O)[C@H](O)[C@H]6O)C(C)(C)C5CC[C@]43C)[C@@H]2C1 (some centres undefined)	6	6	0	10	-6	15
COc1ccccc1OCCNC(=O)c1ccc(NC(=O)CC2SC(N3CCCC3)=NC2=O)cc1 (centres undefined)	nt	nt	-1	nt	-12	1
CCOC(=O)C1CCN(Cc2ccc(N(C)C)cc2)CC1	-6	-9	0	1	41*	-4
O=[N+]([O-])c1ccc(S(=O)(=O)NCCc2ccncc2)cc1	-16	-4	0	43*	-6	5
Cc1cc2nn(-c3cccc4ccccc34)nc2cc1NC(=O)c1cccs1	-1	-7	7	57*	-2	16
Cc1nc(SCC(=O)Nc2nc3ccccc3s2)c(C#N)c(C)c1C	-17	-17	0	53*	-5	25
COc1ccc(Cn2ccnc2SCC(=O)Nc2ccc(F)cc2F)cc1	nt	nt	1	nt	-5	-9
CCOC(=O)c1ccc(NC(=S)NCCc2ccc(F)cc2)cc1	15	31	23*	19	28*	-5
O=C(NN1CCOCC1)c1ccc([N+](=O)[O-])cc1	nt	nt	0	nt	7	-13
COc1cccc(/C=N/Nc2nnc(C)n2N)c1OCc1ccccc1Cl	-1	2	0	67*	-3	22
CSCCC(NS(=O)(=O)c1cccc(C(F)(F)F)c1)C(=O)Nc1ccccc1N1CCCC1 (centres undefined)	-7	-25	-1	42	6	-23
